In ChEMBL document CHEMBL4622881, “Design, synthesis and biological evaluation of novel pyrrolo[2,3-d]pyrimidine as tumor-targeting agents with selectivity for tumor uptake by high affinity folate receptors over the reduced folate carrier” (Bioorg Med Chem, 2020):

How the values were obtained:
[1] = Inhibition of GARFTase in Chinese Hamster MTXRII-OuaR2-4/RFC/FRalpha/PCFT-null R2 cells assessed as reduction in cell growth after 96 hrs by Cell-Titer Blue assay; type: cell-based; details: Cricetulus griseus, R2, 96 h
[2] = Inhibition of GARFTase in Chinese Hamster PC43-10 cells expressing human RFC assessed as reduction in cell growth after 96 hrs by Cell-Titer Blue assay; details: Cricetulus griseus, PC43-10, 96 h
Procedure, shortened: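 PC43-10 (RFC) or R2/PCFT4 (PCFT) CHO, grown in α-MEM + 10% bovine calf serum + G418 (1 mg/mL). ~2000 cells/well exposed to 0–1000 nM drug in folate-free RPMI 1640 with 10% dialyzed FBS and 25 nM leucovorin for 96 h. Viability by Cell-Titer Blue fluorescence; IC50 as 50% growth inhibition relative to drug-free cells; mean of 5–16 experiments.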

[3] = Inhibition of GARFTase in Chinese Hamster RT16 cells expressing human FRalpha assessed as reduction in cell growth after 96 hrs by Cell-Titer Blue assay; type: cell-based; details: Cricetulus griseus, RT16, 96 h
[4] = Inhibition of GARFTase in Chinese Hamster D4 cells expressing human FRbeta assessed as reduction in cell growth after 96 hrs by Cell-Titer Blue assay; type: cell-based; details: Cricetulus griseus
[5] = Inhibition of GARFTase in Chinese Hamster MTXRII-OuaR2-4 R2 cells expressing human PCFT assessed as reduction in cell growth after 96 hrs by Cell-Titer Blue assay; type: cell-based; details: Cricetulus griseus, R2, 96 h
Cricetulus griseus [6] = species on record: Cricetulus griseus; experiment: Potency index, ratio of (2S)-2-[[4-[4-(2-amino-4-oxo-3,7-dihydropyrrolo[2,3-d]pyrimidin-6-yl)butyl]benzoyl]amino]pentanedioic acid IC50 to compound IC50 for GARFTase in Chinese Hamster D4 cells expressing human FRbeta assessed as reduction in cell growth after 96 hrs by Cell-Titer Blue assay; type: cell-based
Procedure, shortened: (§1)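 CHO sublines from transporter-null R2 cells, expressing human FRβ (D4) or FRα (RT16), were kept in α-MEM with 10% calf serum and G418 (1 mg/mL). They were then moved to folate-free RPMI 1640 with 10% dialyzed FBS for 3 days. ~2000 cells/well were exposed to 0–1000 nM drug with 2 nM leucovorin for 96 h, ± 200 nM folic acid, and read by Cell-Titer Blue fluorescence. IC50 is 50% growth loss versus untreated cells; index is reference IC50 over compound IC50.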

[7] = biological target: T1, Trifunctional purine biosynthetic protein adenosine-3 (Homo sapiens) (UniProt P22102); experiment: Potency index, ratio of (2S)-2-[[4-[4-(2-amino-4-oxo-3,7-dihydropyrrolo[2,3-d]pyrimidin-6-yl)butyl]benzoyl]amino]pentanedioic acid IC50 to compound IC50 for GARFTase in human KB cells assessed as reduction in cell growth after 96 hrs by Cell-Titer Blue assay; type: cell-based
T1 sequence (whole entry): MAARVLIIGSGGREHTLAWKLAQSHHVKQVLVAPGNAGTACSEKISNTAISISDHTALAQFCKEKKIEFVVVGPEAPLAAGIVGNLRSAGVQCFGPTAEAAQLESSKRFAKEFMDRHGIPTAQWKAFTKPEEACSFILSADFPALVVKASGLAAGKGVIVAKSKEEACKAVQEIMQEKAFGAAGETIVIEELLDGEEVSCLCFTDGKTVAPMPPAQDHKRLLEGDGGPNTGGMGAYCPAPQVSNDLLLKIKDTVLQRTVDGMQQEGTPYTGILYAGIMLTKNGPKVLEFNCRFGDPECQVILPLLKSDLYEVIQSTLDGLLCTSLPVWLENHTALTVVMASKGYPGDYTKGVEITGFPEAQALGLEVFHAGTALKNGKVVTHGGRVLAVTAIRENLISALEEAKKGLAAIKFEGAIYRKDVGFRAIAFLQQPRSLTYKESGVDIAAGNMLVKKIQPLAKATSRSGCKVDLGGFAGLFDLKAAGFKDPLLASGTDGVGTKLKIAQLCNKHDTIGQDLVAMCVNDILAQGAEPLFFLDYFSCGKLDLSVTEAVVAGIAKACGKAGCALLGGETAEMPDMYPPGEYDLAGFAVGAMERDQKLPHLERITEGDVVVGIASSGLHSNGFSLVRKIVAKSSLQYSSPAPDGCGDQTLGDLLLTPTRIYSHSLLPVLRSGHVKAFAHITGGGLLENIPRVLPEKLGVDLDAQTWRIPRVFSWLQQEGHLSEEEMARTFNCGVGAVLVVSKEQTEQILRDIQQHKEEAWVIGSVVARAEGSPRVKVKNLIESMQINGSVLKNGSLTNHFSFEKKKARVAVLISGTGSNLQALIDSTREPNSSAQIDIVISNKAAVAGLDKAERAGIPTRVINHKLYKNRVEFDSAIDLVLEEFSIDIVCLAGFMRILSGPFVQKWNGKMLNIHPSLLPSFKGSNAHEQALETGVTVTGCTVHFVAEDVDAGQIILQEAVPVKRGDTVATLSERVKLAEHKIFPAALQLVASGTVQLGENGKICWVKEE
Procedure, shortened: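 KB human carcinoma cells, which express RFC, FRα and PCFT, were maintained in folate-free RPMI with 10% FBS. ~2000 cells/well were exposed to 0–1000 nM drug in folate-free RPMI 1640 with 10% dialyzed FBS and 2 nM leucovorin for 96 h, ± 200 nM folic acid. Viability was read by Cell-Titer Blue fluorescence. IC50 is 50% growth loss versus untreated cells; index is reference IC50 over compound IC50.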

Cricetulus griseus [8] = species on record: Cricetulus griseus; experiment: Potency index, ratio of (2S)-2-[[4-[4-(2-amino-4-oxo-3,7-dihydropyrrolo[2,3-d]pyrimidin-6-yl)butyl]benzoyl]amino]pentanedioic acid IC50 to compound IC50 for GARFTase in Chinese Hamster RT16 cells expressing human FRalpha assessed as reduction in cell growth after 96 hrs by Cell-Titer Blue assay; type: cell-based; procedure, shortened: as §1

| Structure (SMILES) | IC50 [1] | IC50 [2] | IC50 [3] | IC50 [4] | IC50 [5] | Ratio IC50 (Cricetulus griseus [6]) | Ratio IC50 [7] | Ratio IC50 (Cricetulus griseus [8]) |
| --- | --- | --- | --- | --- | --- | --- | --- | --- |
| Nc1nc2[nH]c(CCCCc3ccc(C(=O)N[C@@H](CCC(=O)O)C(=O)O)cc3)cc2c(=O)[nH]1 | > 1000 nM | > 1000 nM | – | – | – | – | – | – |
| Nc1nc2[nH]c(CCNc3ccc(C(=O)N[C@@H](CCC(=O)O)C(=O)O)cc3)cc2c(=O)[nH]1 | > 1000 nM | 510 nM | 3.04 nM | 0.62 nM | 87.4 nM | – | – | – |
| Nc1nc2[nH]c(CCCNc3ccc(C(=O)N[C@@H](CCC(=O)O)C(=O)O)cc3)cc2c(=O)[nH]1 | 697 nM | 670 nM | 1.76 nM | 1.51 nM | 235 nM | 6 | 2 | 3 |
| Nc1nc2[nH]c(CCCN(C(=O)C(F)(F)F)c3ccc(C(=O)N[C@@H](CCC(=O)O)C(=O)O)cc3)cc2c(=O)[nH]1 | > 1000 nM | > 1000 nM | 5.78 nM | 3.87 nM | 487 nM | 3 | – | – |
| CC(=O)N(CCCc1cc2c(=O)[nH]c(N)nc2[nH]1)c1ccc(C(=O)N[C@@H](CCC(=O)O)C(=O)O)cc1 | > 1000 nM | > 1000 nM | 57.2 nM | 12.8 nM | > 1000 nM | – | – | – |
| Nc1nc2[nH]c(CCCc3ccc(C(=O)N[C@@H](CCC(=O)O)C(=O)O)cc3)cc2c(=O)[nH]1 | > 1000 nM | 649 nM | – | – | – | – | – | – |
| Nc1nc2[nH]c(CCCN(C=O)c3ccc(C(=O)N[C@@H](CCC(=O)O)C(=O)O)cc3)cc2c(=O)[nH]1 | > 1000 nM | > 1000 nM | 35.6 nM | 0.61 nM | 893 nM | 16 | – | – |
| Nc1nc2[nH]c(CCCOc3ccc(C(=O)N[C@@H](CCC(=O)O)C(=O)O)cc3)cc2c(=O)[nH]1 | > 1000 nM | > 1000 nM | 4.6 nM | 5.6 nM | > 1000 nM | 2 | – | – |
| Nc1nc2[nH]c(CCCSc3ccc(C(=O)N[C@@H](CCC(=O)O)C(=O)O)cc3)cc2c(=O)[nH]1 | > 1000 nM | > 1000 nM | 2.56 nM | 0.6 nM | 593 nM | 16 | 6 | 2 |
